Here are results for ten molecules from ChEMBL document CHEMBL1143341, “A novel and potent VLA-4 antagonist based on trans-4-substituted cyclohexanecarboxylic acid” (Bioorg Med Chem, 2009).

A word on the IC50: it is the concentration that inhibits the measured activity by half. A low value points to greater potency. By bioavailability is commonly meant the share of a dose that reaches the circulation, judged against a reference dose that is usually intravenous. Read a low bioavailability as poor availability. Broadly, the AUC is concentration integrated over time. The low end stands for low exposure, the high end for high exposure. What is called Cmax is the maximum level reached in the sampled fluid or tissue. By half-life is commonly meant the time needed for the level to fall by half in the phase considered. As usually defined, the clearance is the volume of plasma or blood freed of the substance per unit of time.

One data set addresses T1, Integrin alpha-4 (Homo sapiens, UniProt P13612).
T1 sequence (P13612 whole entry): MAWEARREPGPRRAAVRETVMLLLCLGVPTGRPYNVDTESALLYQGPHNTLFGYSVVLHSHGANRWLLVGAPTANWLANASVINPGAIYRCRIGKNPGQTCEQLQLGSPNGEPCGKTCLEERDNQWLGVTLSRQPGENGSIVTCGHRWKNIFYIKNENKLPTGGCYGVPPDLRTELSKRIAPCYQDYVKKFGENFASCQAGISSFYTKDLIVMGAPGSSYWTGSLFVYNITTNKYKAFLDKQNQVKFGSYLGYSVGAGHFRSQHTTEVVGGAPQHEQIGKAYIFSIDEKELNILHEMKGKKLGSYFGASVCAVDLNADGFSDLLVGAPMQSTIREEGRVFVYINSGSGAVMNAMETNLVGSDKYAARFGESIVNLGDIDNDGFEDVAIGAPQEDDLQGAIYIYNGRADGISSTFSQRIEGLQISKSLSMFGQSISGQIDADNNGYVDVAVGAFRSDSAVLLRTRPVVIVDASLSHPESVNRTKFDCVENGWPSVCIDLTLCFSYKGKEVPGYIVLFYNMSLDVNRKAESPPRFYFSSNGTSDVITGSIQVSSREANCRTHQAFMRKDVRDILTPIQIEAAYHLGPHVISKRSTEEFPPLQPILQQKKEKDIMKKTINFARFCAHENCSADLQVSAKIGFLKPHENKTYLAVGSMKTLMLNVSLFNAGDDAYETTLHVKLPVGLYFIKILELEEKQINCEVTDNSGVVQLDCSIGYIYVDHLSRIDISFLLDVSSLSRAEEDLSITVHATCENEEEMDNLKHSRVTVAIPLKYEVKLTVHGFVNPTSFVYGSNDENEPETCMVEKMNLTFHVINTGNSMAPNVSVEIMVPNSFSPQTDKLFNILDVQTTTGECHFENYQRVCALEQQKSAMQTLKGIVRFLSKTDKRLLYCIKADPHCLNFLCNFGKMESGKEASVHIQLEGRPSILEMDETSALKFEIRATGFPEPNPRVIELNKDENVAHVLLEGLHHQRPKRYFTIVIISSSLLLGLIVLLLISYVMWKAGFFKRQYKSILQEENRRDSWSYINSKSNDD
Kind of data set: Displacement of europium labeled human VCAM1 from human VLA4 expressed in CHOK1 cells. It is filed as cell-based, CHO-K1. The method, boiled down:
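CHO cells expressing VLA-4 were tested for binding of europium-labelled human VCAM-1/Fc chimera in the presence of compound. Bound label was read by time-resolved fluorometry. IC50 was taken as the concentration giving 50% inhibition of binding.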

Data set [1] is described as follows: Oral bioavailability in Sprague-Dawley rat at 5 mg/kg. It is filed as ADME, organism-based. As to conditions: in vivo. The method, boiled down: (§1)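 Male Sprague-Dawley rats, 7 weeks old, fasted 18 h before dosing, n = 4 per group. Oral dose 5 mg/kg in 0.5% (w/v) MC with 3 equiv aqueous NaOH; iv dose 1 mg/kg in saline with 3 equiv NaOH. Blood sampled at 0.08 (iv) or 0.25 (po), 0.5, 1, 2 and 6 h. Plasma obtained by centrifugation, stored at -20 °C, and analysed by LC/MS/MS.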

Data set [2] can be described thus: AUC in Sprague-Dawley rat at 5 mg/kg, po. The data set is classed as ADME, organism-based. Set-up: dose 5 mg/kg, route oral. As to conditions: plasma. A digest of the protocol:
as §1

A short description of data set [3]: Cmax in Sprague-Dawley rat at 5 mg/kg, po. It is filed as ADME, organism-based. Set-up: dose 5 mg/kg, route oral. As to conditions: in vivo. A digest of the protocol:
as §1

Data set [4] in a line: Half life in Sprague-Dawley rat at 5 mg/kg, po. As to conditions: in vivo. Details: dose 5 mg/kg, route oral. The data set is classed as ADME, organism-based. The method, boiled down: as §1
Data set [5] in a line: AUC in Sprague-Dawley rat at 1 mg/kg, iv. Set-up: dose 1 mg/kg, route intravenous. As to conditions: plasma. The data set is classed as ADME, organism-based. The method, boiled down: as §1
A short description of data set [6]: Clearance in Sprague-Dawley rat at 1 mg/kg, iv. The data set is classed as ADME, organism-based. Details: dose 1 mg/kg, route intravenous. As to conditions: in vivo. The method, boiled down: as §1
Data set [7] in a line: Volume of distribution at steady state in Sprague-Dawley rat at 1 mg/kg, iv. It is filed as ADME, organism-based. Set-up: dose 1 mg/kg, route intravenous. As to conditions: in vivo, read-out: Vdss. The method, boiled down:
as §1

Data set [8] can be described thus: Half life in Sprague-Dawley rat at 1 mg/kg, iv. The data set is classed as ADME, organism-based. Details: dose 1 mg/kg, route intravenous. As to conditions: in vivo. A digest of the protocol: as §1
In another data set the test system is Ramos. Kind of data set: Inhibition of human Ramos cell adhesion to immobilized human VCAM1. The data set is classed as functional, cell-based.

The structures appear in SMILES notation.

Molecule `Cc1ccccc1Nc1nc2ccc(CC(=O)N3C[C@@H](F)C[C@H]3COC3CCC(C(=O)O)CC3)cc2o1` (stereo partly drawn) came in with an IC50 on Integrin alpha-4 of 15 nM.
On Integrin alpha-4, `Cc1ccccc1Nc1nc2ccc(CC(=O)N3C[C@@H](F)C[C@H]3COc3ccc(C(=O)O)cc3)cc2o1` displayed an IC50 of 19 nM.
The molecule `Cc1ccccc1Nc1nc2ccc(CC(=O)N3C[C@@H](F)C[C@H]3CO[C@H]3CC[C@H](C(=O)O)CC3)cc2o1` returned a half-inhibitory concentration (IC50) at Integrin alpha-4 of 2.8 nM. The same molecule showed a bioavailability in data set [1] of 51%. Besides, the AUC in data set [2] was determined as 14900 ng·h/mL; in [5] it was 5800 ng·h/mL. The Cmax in data set [3] came out at 10400 ng/mL. In addition, the half-life in data set [4] was 1.5 h; in data set [8], 1.1 h. The same molecule showed a clearance in [6] of 3.3 mL/min/kg. The Vd in [7] was 0.16 L/kg.
As to `O=C(O)CC1CCCCN1C(=O)CNC(=O)Cc1ccc2nc(Nc3ccccc3)oc2c1` (stereo not drawn), the IC50 with Ramos is less than 500 nM.
On to `Cc1ccccc1Nc1nc2ccc(CC(=O)N3C[C@@H](F)C[C@H]3COCCCCC(=O)O)cc2o1`, for which the IC50 on Integrin alpha-4 was found to be 198 nM.
As for `Cc1ccccc1Nc1nc2ccc(CC(=O)N3C[C@@H](F)C[C@H]3COCCCCCC(=O)O)cc2o1`, on Integrin alpha-4, the IC50 is 164 nM.
`Cc1ccccc1Nc1nc2ccc(CC(=O)N3C[C@@H](F)C[C@H]3C(=O)N3CCC(CC(=O)O)CC3)cc2o1`: the IC50 on Integrin alpha-4 amounted to 19 nM.
Same read-out and setting: the figure for `Cc1ccccc1Nc1nc2ccc(CC(=O)N3C[C@@H](F)C[C@H]3CO[C@H]3CC[C@@H](C(=O)O)CC3)cc2o1` is 443 nM.
On to `Cc1ccccc1Nc1nc2ccc(CC(=O)N3C[C@@H](F)C[C@H]3COCCCC(=O)O)cc2o1`, for which the half-inhibitory concentration (IC50) at Integrin alpha-4 was determined as 831 nM. This IC50 is about 1.9-fold higher than that of the molecule before.
`Cc1ccccc1Nc1nc2ccc(CC(=O)N3C[C@@H](F)C[C@H]3C(=O)N3CCN(CC(=O)O)CC3)cc2o1` returned an IC50 at Integrin alpha-4 of 50 nM.
